Published values gathered from unrelated publications.
Each line is one published result; the experiments were not run side by side.
Effect on: cell growth or viability

SMILES | cell line | test | conditions | endpoint | result
C[C@H](Nc1ccc2c(c1)OCCn1cc(N3C(=O)OC[C@H]3C(F)F)nc1-2)C(N)=O | BFTC-909 | ATP luminescence | 5 days | EC50 | 342 nM
CCCCC(=O)Nc1ccc(-c2ccc3ncn(CCCF)c(=O)c3c2)cn1 | HCC827 | CCK-8 | 72 h | IC50 | 92 nM
Cc1nc(Nc2ncc(C(=O)Nc3c(C)cccc3Cl)s2)cc(N2CC[C@H](O)C2)n1 | KU812 | ATP luminescence | 10 µM, 72 h | inhibition | 97%
CN(C)CCNC(=O)c1ccc(-c2nc3ccc4[nH]ncc4c3c3c2CCCCC3)cc1 | HCC827 | – | 72 h | GI50 | 3040 nM
O=C(Nc1ccc(-c2ccc3ncn(Cc4ccccc4)c(=O)c3c2)cn1)c1ccc(F)cc1 | HCC827 | CCK-8 | 72 h | IC50 | > 10000 nM
CN(C)CCNC(=O)c1ccc(-c2nc3ccc4[nH]ncc4c3c3c2CCCCC3)c(F)c1 | HCC827 | – | 72 h | GI50 | 985 nM
Cc1nc(NC(=O)N2CCC[C@H]2C(N)=O)sc1-c1ccnc(C(C)(C)C(F)(F)F)c1 | BFTC-909 | ATP luminescence | 5 days | EC50 | 5560 nM
CCCCC(=O)Nc1ccc(-c2ccc3ncn(CCF)c(=O)c3c2)cn1 | HCC827 | CCK-8 | 72 h | IC50 | 360 nM
CN(C)CCNC(=O)c1ccc(-c2nc3ccc4[nH]ncc4c3c3c2CCCC3)cc1 | HCC827 | – | 72 h | GI50 | 1040 nM
